In PMC7161550 (British Journal of Pharmacology, 2020):
Several values for one entry are separate records, joined by “and”; a condition that tells them apart may be missing. Equal entries are not always repeated.

Columns and labels:
[1] = tested on: brain 2‐arachidonoylglycerol (2‐AG); test: 2‐arachidonoylglycerol; format: in vivo; details: mouse, 10 mg·kg^−1 p.o.
How it was run: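 Frozen brains were thawed at 4°C and weighed. Each sample was extracted with chloroform:MeOH (2:1) plus 0.1 M phosphate buffer, pH 5.6. Deuterated internal standards were spiked in: AEA‑d8, PEA‑d4 and OEA‑d2 for the fatty acid amides, and 2‑AG‑d8 for 2‑AG.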

[2] = format: in vivo; details: rat, 10 mg·kg^−1 p.o.
CYP1A2 = CYP1A2 (Homo sapiens, UniProt P05177); test: CYP inhibition, pooled human liver microsomes; format: in vitro ADME; details: 0.33–99.2 μM, co‐ and pre‐incubation
How it was run: (§1)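 The rate of metabolite formation was measured; testosterone was one CYP3A4 substrate. Controls: solvent vehicle, enzyme-selective inhibitors, mechanism-based inhibitors. Analysis by HPLC with online radio-detection or LC/MS/MS.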

CYP2B6 = CYP2B6 (Homo sapiens, UniProt P20813); test: CYP inhibition, pooled human liver microsomes; format: in vitro ADME; details: 0.33–99.2 μM, co‐ and pre‐incubation
How it was run: as §1

CYP2D6 = CYP2D6 (Homo sapiens, UniProt P10635); test: CYP inhibition, pooled human liver microsomes; format: in vitro ADME
How it was run: as §1

CYP3A4 = CYP3A4 (Homo sapiens, UniProt P08684); test: CYP inhibition, pooled human liver microsomes; format: in vitro ADME
How it was run: as §1

human MATE2-K = human MATE2-K (Homo sapiens, UniProt Q86VL8); test: Transporter inhibition, probe substrate accumulation; format: in vitro ADME
How it was run: (§2)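 Inhibition of probe substrate accumulation in transfected cells: CHO‑K1 for OAT1 and OCT1; HEK293 for OAT3, OATP1B1 and OATP1B3; MDCKII for OCT2, MATE1 and MATE2‑K. Each transporter's activity was confirmed with a positive control substrate or inhibitor.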

OAT3 = OAT3 (Homo sapiens, UniProt Q8TCC7); test: as above; format: in vitro ADME; details: HEK293 cells stably transfected with OAT3
How it was run: as §2

OCT1 = OCT1 (Homo sapiens, UniProt O15245); test: as above; format: in vitro ADME; details: CHO-K1 cells stably transfected with OCT1
How it was run: as §2

MATE1 = MATE1 (Homo sapiens, UniProt Q96FL8); test: as above; format: in vitro ADME; details: MDCKII cells stably transfected with MATE1
How it was run: as §2

human OAT1 = human OAT1 (Homo sapiens, UniProt Q4U2R8); test: as above; format: in vitro ADME; details: 0.033–33.3 μM
How it was run: as §2

human OATP1B3 = human OATP1B3 (Homo sapiens, UniProt Q9NPD5); test: as above; format: in vitro ADME; details: 0.033–33.3 μM
How it was run: as §2

[3] = tested on: human solute carrier (SLC) transporters; test: Accumulation of BIA 10‐2474 in transporter‐expressing and control cells; format: in vitro ADME; details: transporter‐expressing vs control cell, all conditions tested
How it was run: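 Test compound accumulation was compared between transporter-expressing and control cells, expressed as transporter-specific fold accumulation. Transfected lines: CHO‑K1 (OAT1, OCT1), HEK293 (OAT3, OATP1B1, OATP1B3), MDCKII (OCT2, MATE1, MATE2‑K). Transporter activity was confirmed with positive control substrate or inhibitor.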

BCRP = biological target: T1, BCRP (Homo sapiens, UniProt Q9UNQ0); test: Bidirectional permeability in MDCKII‐BCRP monolayers; format: in vitro ADME
T1 sequence (Q9UNQ0 1-655): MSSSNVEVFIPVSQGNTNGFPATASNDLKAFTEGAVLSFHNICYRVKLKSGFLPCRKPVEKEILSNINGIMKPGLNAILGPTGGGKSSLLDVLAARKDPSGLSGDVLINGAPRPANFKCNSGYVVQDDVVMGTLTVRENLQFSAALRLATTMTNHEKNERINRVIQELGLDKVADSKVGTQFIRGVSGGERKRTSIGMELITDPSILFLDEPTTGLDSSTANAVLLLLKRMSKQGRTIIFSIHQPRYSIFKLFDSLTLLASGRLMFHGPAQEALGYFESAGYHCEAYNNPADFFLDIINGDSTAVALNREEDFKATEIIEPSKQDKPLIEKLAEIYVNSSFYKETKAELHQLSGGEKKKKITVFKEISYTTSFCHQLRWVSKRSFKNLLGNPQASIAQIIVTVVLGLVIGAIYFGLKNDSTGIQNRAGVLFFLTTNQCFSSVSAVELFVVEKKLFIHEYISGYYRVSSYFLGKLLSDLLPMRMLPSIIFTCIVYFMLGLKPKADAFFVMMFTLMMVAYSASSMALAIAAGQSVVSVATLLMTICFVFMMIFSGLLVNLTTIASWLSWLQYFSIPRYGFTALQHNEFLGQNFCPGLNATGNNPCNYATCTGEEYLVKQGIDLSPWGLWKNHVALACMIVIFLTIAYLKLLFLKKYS
How it was run: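 Test compound (10 μM) permeability was measured in A–B and B–A directions across MDCKII‑BCRP and parental MDCKII monolayers. 3H‑prazosin (1 μM) served as positive control, with a BCRP inhibitor at 1 μM. Net efflux ratio = ER(BCRP) − ER(MDCKII).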

CaI‐PLA2 (PLA2G6) = CaI‐PLA2 (PLA2G6) (Rattus norvegicus, UniProt P97570); test: ABPP ex vivo, rat brain after oral BIA 10‐2474; format: in vivo
rat brain = test: Brain histopathology and behaviour in rats dosed 1 to 28 days; format: in vivo; details: rat, 10, 30 or 100 mg·kg^−1·day^−1 p.o.
SHRSP = test: Stroke‐prone spontaneously hypertensive rats; format: in vivo, rat; details: 30 mg·kg^−1 p.o. daily
How it was run: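 SHRSP rats on stroke-prone diet with high-salt intake, n = 30 per group, received daily oral 0.2% HPMC vehicle or test compound at 30 mg·kg−1 in 0.2% HPMC (4 ml·kg−1). Normal-diet, tap-water controls (n = 10) received vehicle. Dosing continued until about half of either treated group had died; surviving rats' brains were examined histologically.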

[4] = GLP rat toxicology studies; format: in vivo; details: 100 mg·kg^−1, assuming brain:plasma ratio of 1:5
[5] = pre‐incubation with BIA 10‐2474

Sequence of human MATE2-K (Q86VL8 1-566 isoform Q86VL8-3): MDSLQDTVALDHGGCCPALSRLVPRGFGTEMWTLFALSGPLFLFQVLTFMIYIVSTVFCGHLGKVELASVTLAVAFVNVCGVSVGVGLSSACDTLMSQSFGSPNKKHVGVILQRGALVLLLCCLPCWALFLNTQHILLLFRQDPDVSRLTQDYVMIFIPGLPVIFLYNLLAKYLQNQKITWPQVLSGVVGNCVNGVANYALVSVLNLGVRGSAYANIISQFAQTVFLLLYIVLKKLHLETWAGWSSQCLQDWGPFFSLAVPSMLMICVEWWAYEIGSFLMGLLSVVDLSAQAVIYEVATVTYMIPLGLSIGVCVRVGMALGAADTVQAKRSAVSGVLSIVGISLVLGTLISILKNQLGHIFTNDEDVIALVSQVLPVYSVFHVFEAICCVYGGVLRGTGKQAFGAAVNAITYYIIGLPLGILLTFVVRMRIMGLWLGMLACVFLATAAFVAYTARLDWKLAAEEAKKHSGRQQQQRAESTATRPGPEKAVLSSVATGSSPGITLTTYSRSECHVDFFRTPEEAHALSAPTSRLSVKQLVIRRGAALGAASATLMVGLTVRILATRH
Sequence of CYP3A4 (P08684 whole entry): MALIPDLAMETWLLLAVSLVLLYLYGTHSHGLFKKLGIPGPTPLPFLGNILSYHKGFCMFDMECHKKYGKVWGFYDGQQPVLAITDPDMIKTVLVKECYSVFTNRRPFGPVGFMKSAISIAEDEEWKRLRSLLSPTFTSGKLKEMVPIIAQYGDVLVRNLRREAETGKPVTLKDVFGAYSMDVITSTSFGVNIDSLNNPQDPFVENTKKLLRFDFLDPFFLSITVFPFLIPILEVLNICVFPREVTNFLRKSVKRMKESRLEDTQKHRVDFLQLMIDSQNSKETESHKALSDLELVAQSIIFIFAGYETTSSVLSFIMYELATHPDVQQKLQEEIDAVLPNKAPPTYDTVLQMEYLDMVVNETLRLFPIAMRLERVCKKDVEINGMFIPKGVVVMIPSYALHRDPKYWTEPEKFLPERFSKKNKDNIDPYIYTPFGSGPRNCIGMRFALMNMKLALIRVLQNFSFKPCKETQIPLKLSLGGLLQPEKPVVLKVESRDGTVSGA
Sequence of CYP2D6 (P10635 whole entry): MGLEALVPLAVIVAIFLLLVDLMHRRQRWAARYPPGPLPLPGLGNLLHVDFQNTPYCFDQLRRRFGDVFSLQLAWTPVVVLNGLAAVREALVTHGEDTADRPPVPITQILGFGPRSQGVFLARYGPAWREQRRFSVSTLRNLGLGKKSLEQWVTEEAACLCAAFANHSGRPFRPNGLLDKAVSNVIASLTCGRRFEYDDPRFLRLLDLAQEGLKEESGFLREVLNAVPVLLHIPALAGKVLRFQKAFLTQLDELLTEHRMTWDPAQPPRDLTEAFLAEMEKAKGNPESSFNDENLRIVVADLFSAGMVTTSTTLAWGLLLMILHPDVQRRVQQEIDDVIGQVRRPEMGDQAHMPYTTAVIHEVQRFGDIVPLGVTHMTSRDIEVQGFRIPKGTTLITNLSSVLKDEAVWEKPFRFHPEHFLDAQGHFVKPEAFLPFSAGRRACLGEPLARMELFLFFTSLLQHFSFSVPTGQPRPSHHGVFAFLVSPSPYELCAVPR
Sequence of CaI‐PLA2 (PLA2G6) (P97570 whole entry): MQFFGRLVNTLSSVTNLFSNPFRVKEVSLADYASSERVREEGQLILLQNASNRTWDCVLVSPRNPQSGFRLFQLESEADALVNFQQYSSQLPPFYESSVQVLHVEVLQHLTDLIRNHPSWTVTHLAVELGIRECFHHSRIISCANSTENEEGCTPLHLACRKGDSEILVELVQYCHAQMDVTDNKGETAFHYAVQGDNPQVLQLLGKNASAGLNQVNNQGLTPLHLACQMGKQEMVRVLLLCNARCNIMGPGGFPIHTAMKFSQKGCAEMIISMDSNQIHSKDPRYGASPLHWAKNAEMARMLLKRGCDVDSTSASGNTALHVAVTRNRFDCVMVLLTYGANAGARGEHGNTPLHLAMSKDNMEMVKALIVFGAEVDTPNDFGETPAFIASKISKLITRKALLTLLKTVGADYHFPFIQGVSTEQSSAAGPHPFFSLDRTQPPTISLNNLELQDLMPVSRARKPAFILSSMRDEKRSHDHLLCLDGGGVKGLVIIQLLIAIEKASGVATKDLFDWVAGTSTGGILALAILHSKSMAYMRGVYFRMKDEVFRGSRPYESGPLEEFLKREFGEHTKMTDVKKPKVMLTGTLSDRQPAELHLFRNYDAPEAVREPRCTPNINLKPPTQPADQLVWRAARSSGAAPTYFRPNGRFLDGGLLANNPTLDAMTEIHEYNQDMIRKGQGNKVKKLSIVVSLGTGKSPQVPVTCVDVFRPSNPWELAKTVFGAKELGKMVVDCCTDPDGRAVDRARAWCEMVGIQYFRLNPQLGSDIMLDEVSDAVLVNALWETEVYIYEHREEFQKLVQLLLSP
Sequence of MATE1 (Q96FL8 whole entry): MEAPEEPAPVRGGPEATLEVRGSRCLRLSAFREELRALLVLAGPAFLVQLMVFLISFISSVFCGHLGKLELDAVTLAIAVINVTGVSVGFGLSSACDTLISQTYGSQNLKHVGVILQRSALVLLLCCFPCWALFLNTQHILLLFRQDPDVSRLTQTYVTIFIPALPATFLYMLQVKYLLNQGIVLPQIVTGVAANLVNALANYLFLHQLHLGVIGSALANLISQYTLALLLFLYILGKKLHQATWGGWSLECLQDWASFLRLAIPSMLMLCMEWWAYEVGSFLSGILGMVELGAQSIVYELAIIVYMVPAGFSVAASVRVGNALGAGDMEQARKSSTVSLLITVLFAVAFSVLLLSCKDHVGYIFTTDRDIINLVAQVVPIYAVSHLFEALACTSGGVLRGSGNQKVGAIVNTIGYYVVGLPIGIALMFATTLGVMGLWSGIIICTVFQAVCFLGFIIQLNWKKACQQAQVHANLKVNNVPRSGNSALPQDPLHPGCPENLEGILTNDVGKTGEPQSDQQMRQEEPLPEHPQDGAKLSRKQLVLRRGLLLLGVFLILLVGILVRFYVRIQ
Sequence of human OAT1 (Q4U2R8 whole entry): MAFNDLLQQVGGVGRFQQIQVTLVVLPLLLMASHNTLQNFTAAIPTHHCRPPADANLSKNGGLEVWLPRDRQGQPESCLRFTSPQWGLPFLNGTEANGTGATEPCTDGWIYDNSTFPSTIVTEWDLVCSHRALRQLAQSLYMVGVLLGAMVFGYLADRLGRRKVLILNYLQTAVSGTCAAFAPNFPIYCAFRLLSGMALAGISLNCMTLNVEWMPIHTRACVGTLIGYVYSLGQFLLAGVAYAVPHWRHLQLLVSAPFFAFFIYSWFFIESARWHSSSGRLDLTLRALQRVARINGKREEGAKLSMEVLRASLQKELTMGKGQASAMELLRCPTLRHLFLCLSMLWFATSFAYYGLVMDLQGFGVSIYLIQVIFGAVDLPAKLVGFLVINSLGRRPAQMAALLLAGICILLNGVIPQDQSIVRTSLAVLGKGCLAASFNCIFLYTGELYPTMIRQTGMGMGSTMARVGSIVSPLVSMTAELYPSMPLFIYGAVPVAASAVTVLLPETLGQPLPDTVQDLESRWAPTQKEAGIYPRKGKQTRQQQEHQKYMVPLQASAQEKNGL
Sequence of CYP1A2 (P05177 whole entry): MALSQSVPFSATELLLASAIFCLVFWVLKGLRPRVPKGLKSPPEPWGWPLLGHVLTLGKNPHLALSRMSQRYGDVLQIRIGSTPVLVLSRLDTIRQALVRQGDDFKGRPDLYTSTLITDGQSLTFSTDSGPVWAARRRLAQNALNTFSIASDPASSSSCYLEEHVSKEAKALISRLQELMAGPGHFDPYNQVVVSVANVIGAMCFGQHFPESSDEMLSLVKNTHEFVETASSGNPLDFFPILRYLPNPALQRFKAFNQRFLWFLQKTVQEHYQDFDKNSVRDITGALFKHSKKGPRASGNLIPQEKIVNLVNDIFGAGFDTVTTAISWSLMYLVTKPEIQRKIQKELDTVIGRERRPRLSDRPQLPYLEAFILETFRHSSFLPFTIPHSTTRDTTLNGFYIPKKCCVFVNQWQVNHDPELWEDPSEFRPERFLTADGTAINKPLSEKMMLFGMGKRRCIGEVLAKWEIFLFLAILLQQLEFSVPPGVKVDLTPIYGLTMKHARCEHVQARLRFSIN
Sequence of human OATP1B3 (Q9NPD5 whole entry): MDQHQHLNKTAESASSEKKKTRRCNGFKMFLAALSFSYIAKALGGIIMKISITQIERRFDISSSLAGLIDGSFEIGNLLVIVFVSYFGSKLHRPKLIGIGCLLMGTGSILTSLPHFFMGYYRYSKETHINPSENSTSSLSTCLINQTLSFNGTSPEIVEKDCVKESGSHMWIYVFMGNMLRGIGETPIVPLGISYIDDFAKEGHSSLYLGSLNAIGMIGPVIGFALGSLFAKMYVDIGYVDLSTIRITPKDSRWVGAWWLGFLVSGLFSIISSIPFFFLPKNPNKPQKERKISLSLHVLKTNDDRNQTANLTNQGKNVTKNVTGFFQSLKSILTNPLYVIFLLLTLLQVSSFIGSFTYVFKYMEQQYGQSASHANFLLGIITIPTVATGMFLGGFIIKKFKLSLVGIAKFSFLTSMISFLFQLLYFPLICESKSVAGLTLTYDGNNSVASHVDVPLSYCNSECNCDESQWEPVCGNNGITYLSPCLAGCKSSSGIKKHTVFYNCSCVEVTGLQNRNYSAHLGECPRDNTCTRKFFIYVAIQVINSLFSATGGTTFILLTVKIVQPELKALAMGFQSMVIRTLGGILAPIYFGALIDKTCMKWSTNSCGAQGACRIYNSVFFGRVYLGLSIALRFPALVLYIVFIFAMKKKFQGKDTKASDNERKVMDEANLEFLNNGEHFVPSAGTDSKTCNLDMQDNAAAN

CN(C(=O)n1cnc(-c2ccc[n+]([O-])c2)c1)C1CCCCC1 [BIA 10‐2474, 3‐(1‐(cyclohexyl (methyl)carbamoyl)‐1H‐imidazol‐4‐yl)pyridine 1‐oxide]
brain 2‐AG level ([1]; 1 hr, vehicle 45.1 ± 7.9): 30.4 ± 11.7 µg/g | brain 2‐AG level ([1]; 4 hr, vehicle 40.9 ± 3.4): 44.5 ± 4.9 µg/g | brain 2‐AG level ([1]; 8 hr, vehicle 39.0 ± 13.2): 34.9 ± 7.7 µg/g | brain 2‐AG level ([1]; 24 hr, vehicle 38.0 ± 5.7): 31.4 ± 9.4 µg/g | level in all brain sections ([2]; 24 hr after acute and 24, 48 and 72 hr after chronic administration): < 50 ng·g^−1 of tissue | brain levels, acute versus repeated oral administration ([2]; any brain region and time point): no significant differences | inhibitory effect on CY1A2 (CYP1A2): did not exhibit any inhibitory effects | inhibitory effect on CYP2B6 (CYP2B6): did not exhibit any inhibitory effects | inhibition of CYP2D6 (CYP2D6; co‐incubation): minor inhibition | inhibition of CYP2D6 (CYP2D6; [5]): no effect | inhibitory effect on CYP3A4 [midazolam] (CYP3A4; 0.33–99.2 μM, co‐ and pre‐incubation): did not exhibit any inhibitory effects | inhibition of CYP3A4 (testosterone as substrate) (CYP3A4; co‐incubation): minor inhibition | inhibition of CYP3A4 (testosterone as substrate) (CYP3A4; [5]): no effect | maximum inhibition, MATE2‐K (human MATE2-K): 59% | IC50 (human MATE2-K; IC50, MATE2‐K‐mediated probe substrate accumulation): 3.43 µM and 3.4 µM | inhibition (OAT3): 34% | inhibition at 10 μg·ml^−1 (OCT1): 26% | inhibition at 10 μg·ml^−1 (MATE1): 24% | effect on OAT1‐mediated probe substrate accumulation (human OAT1): did not influence | effect on OATP1B3‐mediated probe substrate accumulation (human OATP1B3): did not influence | transporter specific fold accumulations [3]: < 2 | efflux ratio (BCRP; highest observed net efflux ratio (ERBCRP‐ERMDCKII), 10 and 1 μM): 5.7 | efflux ratio (BCRP; net ER, MDCKII‐BCRP, without inhibitor): 4.95 | efflux ratio (BCRP; with Ko143 1 μM, net ER, MDCKII‐BCRP, with 1 μM of Ko143): 0.03 | rats in which PLA2g6 was completely inhibited (CaI‐PLA2 (PLA2G6); 30 mg·kg^−1): four out of six rats | rats in which PLA2g6 was completely inhibited (CaI‐PLA2 (PLA2G6); 100 mg·kg^−1): three out of six rats | brain histopathology (rat brain): no abnormalities | overt behavioural abnormalities during treatment (rat brain): none of the animals used in this study showed any overt behavioural abnormalities | effect on mortality rate compared with vehicle (SHRSP; log‐rank test P = .1882): no effect | surviving rats with haemorrhage in the hippocampus and dorsal cortex (SHRSP; vehicle three of the 14): Three of the 17 | maximum brain concentrations (suggested) [4]: around 20 μM
